In data set [1] the test system is Homo sapiens. Put plainly: Toxicity in healthy human assessed as other cellular fractions in bronchoalveolar fluid at 400 mg, po administered as single dose after 4 hrs. As to conditions: in vivo.
Data set [2] has as its system Homo sapiens. Put plainly: Toxicity in healthy human assessed as other cellular fractions in bronchoalveolar fluid at […], po administered as single dose after 12 hrs. The data set is classed as organism-based, Lung. Also noted: route oral. As to conditions: in vivo. The procedure, abridged: (§1)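 Healthy Japanese male never-smokers, aged 20 to 45 years with normal BMI, got one open-label oral 400 mg suspension dose. Four subjects per time group had one fiber-optic bronchoscopic BAL at the assigned post-dose time. The first aliquot was discarded and the last three were pooled. BAL fluid was held on ice and spun at 400 × g for 5 min at 4°C. Pellet cells were counted by hemocytometer, with a differential count on a stained cytocentrifuge preparation.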

Data set [3] concerns Homo sapiens. The data set is described as follows: Toxicity in healthy human assessed as other cellular fractions in bronchoalveolar fluid at […], po administered as single dose after 6 hrs. The data set is classed as organism-based, Lung. Also noted: route oral. As to conditions: in vivo. The procedure, abridged:
as §1

The next data set relates to Staphylococcus aureus. The data set is described as follows: Antimicrobial activity against methicillin susceptible Staphylococcus aureus. The format is functional.
Data set [4] relates to Homo sapiens. Put plainly: Toxicity in healthy human assessed as alveolar macrophage count in bronchoalveolar fluid at 400 mg, po administered as single dose after 12 hrs. As to conditions: in vivo.
Data set [5] is described as follows: Tmax in alveolar macrophages of healthy human at 400 mg, po administered as single dose.
Data set [6] is described as follows: AUC (0 to 24 hrs) in epithelial lining fluid of healthy human at 400 mg, po administered as single dose by linear trapezoidal method.
In data set [7] the test system is Homo sapiens. The data set is described as follows: Toxicity in healthy human assessed as eosinophil count in bronchoalveolar fluid at 400 mg, po administered as single dose after 24 hrs. As to conditions: in vivo.
Data set [8] is described as follows: Ratio of drug level in alveolar macrophages to plasma in healthy human at 400 mg, po administered as single dose after 10 hrs.
Data set [9] is described as follows: Ratio of drug level in epithelial lining fluid to plasma in healthy human at […], po administered as single dose after 4 hrs. The format is ADME, organism-based. Also noted: route oral. The procedure, abridged: (§2)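 For each subject, ELF or AM drug level after the single oral 400 mg dose is divided by the plasma level sampled at the BAL time (2-24 h). Ratios are summarized per four-subject group.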

Data set [10] is described as follows: Drug level in alveolar macrophages of healthy human at […], po administered as single dose after 6 hrs. The data set is classed as ADME, organism-based, Macrophage. Also noted: route oral. As to conditions: read-out: Drug uptake. In short, it runs like this:
(§3)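 One oral 400 mg suspension dose; four volunteers lavaged at each time (2-24 h). Cell pellet from the pooled 2nd-4th aspirates was counted (hemocytometer, stained cytospin differential). Drug in cell suspension measured by HPLC, divided by AM volume assuming 2.42 μl/10^6 cells. Cmax and Tmax are model-independent, based on mean concentrations at each time.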

The nature of data set [11]: Plasma concentration in healthy human at […], po after 8 hrs. Also noted: route oral. The format is ADME, organism-based. The procedure, abridged:
(§4)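 Healthy nonsmoking Japanese men, 20-45 y, given one oral 400 mg suspension dose. Blood drawn at 0-72 h, spun at 1,600 × g for 10 min at 4°C, plasma kept at −20°C. Drug measured by validated LC/MS/MS, linear 0.005-5 μg/ml. Values are mean ± SD, n = 28. Cmax, Tmax and t1/2,z are model-independent; AUC0-24 by trapezoidal method.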

Data set [12] can be described thus: Drug level in epithelial lining fluid of healthy human at […], po administered as single dose after 8 hrs. The data set is classed as ADME, organism-based. Also noted: route oral. As to conditions: read-out: Drug uptake. The procedure, abridged: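 Four healthy male volunteers per BAL time (2-24 h) after one oral 400 mg suspension dose. Single bronchoscopic lavage; first aliquot discarded, next three pooled. Supernatant separated at 400 × g, 5 min, 4°C, and drug assayed by LC/MS/MS. ELF level = CBAL × urea plasma/urea BAL, with urea corrected for blood contamination via RBC ratio. PK parameters are model-independent, based on the mean concentration at each time.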

Data set [13] can be described thus: Plasma concentration in healthy human at […], po after 2 hrs. The data set is classed as ADME, organism-based. Also noted: route oral. The procedure, abridged:
as §4

Data set [14] is described as follows: Drug level in alveolar macrophages of healthy human at […], po administered as single dose after 8 hrs. The format is ADME, organism-based, Macrophage. Also noted: route oral. As to conditions: read-out: Drug uptake. The procedure, abridged:
as §3

The nature of data set [15]: Ratio of drug level in epithelial lining fluid to plasma in healthy human at […] administered as single dose after 2 hrs. As to conditions: po. The data set is classed as ADME, organism-based. Also noted: route oral. In short, it runs like this:
as §2

Data set [16] has as its system Homo sapiens. Put plainly: Toxicity in healthy human assessed as lymphocytes count in bronchoalveolar fluid at […], po administered as single dose after 6 hrs. The format is organism-based, Lung. Also noted: route oral. As to conditions: in vivo. In short, it runs like this: as §1
In data set [17] the test system is Homo sapiens. The data set is described as follows: Toxicity in healthy human assessed as lymphocytes count in bronchoalveolar fluid at […], po administered as single dose after 2 hrs. As to conditions: in vivo. The data set is classed as organism-based, Lung. Also noted: route oral. In short, it runs like this:
as §1

The term MIC90 denotes the lowest concentration that inhibits either 90% of growth or 90% of the strains tested, depending on the study. Read a high MIC90 as weaker potency. As usually defined, the Tmax is the time at which the peak concentration occurs. A word on the AUC(0-t): it is exposure summed from dosing to a finite time, without extrapolation to infinity. Read a low AUC(0-t) as less exposure. By Kp is commonly meant the ratio of the level in a tissue or fluid to that in plasma or blood. In the case of `CC[C@H]1OC(=O)[C@H](C)C(=O)[C@H](C)[C@@H](O[C@@H]2O[C@H](C)C[C@H](N(C)C)[C@H]2O)[C@@]2(C)C[C@@H](C)/C(=N\C(C)=O)[C@H](C)[C@@H](OC/C(=N\OCc3ccc(-n4cccn4)nc3)CO2)[C@]1(C)O` [MODITHROMYCIN], the Activity in the data set on Homo sapiens [1] was found to be 0%; with Homo sapiens [2] it was 0%; with Homo sapiens [3], 0.1%; in the data set with Homo sapiens [4], 85.9%; in the data set on Homo sapiens [7], 0%; in the data set with Homo sapiens [16], 13%. The Activity in the data set on Homo sapiens [17] was 15.3%. In the data set with Staphylococcus aureus, this molecule gave an MIC90 not above 0.063 µg/mL. Also, in [5], the Tmax came out at 12 h. For the same molecule, the exposure AUC(0-t) at 24 h in [6] was 212 µg·h/mL. For the same molecule, in data set [8], the Kp at 10 h was determined as 260. Moreover, the partition ratio (Kp) at 4 h in data set [9] came to 24.8. Moreover, the concentration at 6 h in [10] turned out to be 100000 ng/mL. The concentration at 8 h in data set [11] was determined as 441 ng/mL; in data set [12], 11400 ng/mL; in data set [14], 125000 ng/mL. In data set [13], this molecule displayed a concentration at 2 h of 646 ng/mL. Besides, the Kp at 2 h in data set [15] was 26.3.

For the origin of these results see ChEMBL document CHEMBL1240362, “Intrapulmonary pharmacokinetics of S-013420, a novel bicyclolide antibacterial, in healthy Japanese subjects” (Antimicrob Agents Chemother, 2010).
